Results from ChEMBL document CHEMBL5303300, “EUbOPEN Chemogenomics Library - Multiplex” (2023).
“And” between values parts separate entries of the source, which are not always exact repeats. Equal entries are not always repeated. *1 amine or outer side, *2 acyl side, *3 side chain or, on linkers, in order; H or OH if unused. Where a SMILES comes first, the peptide text is derived from it. Bridges are numbered along the chain shown (N, C = ends). Roman numbers before positions name the chains, in order. [ ]: non-standard residue; d: D form. Hexamethylenediamine = C(CCCN[*:2])CCN[*:1]; Dip = N[C@H](C(=O)O)C(c1ccccc1)c1ccccc1; Chg = N[C@H](C(=O)O)C1CCCCC1; NMeA = CN[C@@H](C)C(=O)O

Test system: U2OS
Experiment: Multiplex assay against U2OS
Assay type: toxicity, cell-based
Settings: human, number of replicates 2
How it was run: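 Compound was added to live cells that had been stained at seeding with Hoechst33342, BioTracker Green Microtubule Cytoskeleton Dye, MitoTracker Red and Annexin V Alexa Fluor 680, and imaging followed on a CQ1 microscope at 37°C and 5% CO2. CellPathfinder machine-learning gating divided cells into Hoechst high-intensity objects or normal cells, normal cells into healthy, pyknosed or fragmented nuclei, and pyknosed cells into mitotic or apoptotic. Tubulin, mitochondrial-mass and membrane-permeability phenotypes are per cents of healthy-nucleus cells.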

[1] = 12 h, 1 µM, compound concentration 1 uM
[2] = 12 h, 10 µM, compound concentration 10 uM
[3] = 24 h, 1 µM, compound concentration 1 uM
[4] = 24 h, 10 µM, compound concentration 10 uM
[5] = 48 h, 1 µM, compound concentration 1 uM
[6] = 48 h, 10 µM, compound concentration 10 uM

c1ccc2c(-c3coc4cc(-c5ccc(N6CCNCC6)cc5)cnc34)ccnc2c1
Population Healthy Nuclei (%) [1]: 82% and 84% | Population Mitochondria Different-Phenotype (%) [1]: 0% and 2% | Population Normal (%) [1]: 100% | Population Pyknosed Nuclei (%) [1]: 0% and 10% | Population Tubulin-Different-Phenotype (%) [1]: 84% and 81% | Population Apoptotic (%) [2]: 93% and 90% | Population Healthy Nuclei (%) [2]: 0% and 6% | Population Mitochondria Different-Phenotype (%) [2]: 100% and 75% | Population Mitotic Cells (%) [2]: 6% and 10% | Population Normal (%) [2]: 100% and 98% | Population Pyknosed Nuclei (%) [2]: 95% and 60% | Population Tubulin-Different-Phenotype (%) [2]: 100% | Total Cell Count [2]: 163 and 67 | Population Apoptotic (%) [3]: 100% and 76% | Population Healthy Nuclei (%) [3]: 91% and 82% | Population Mitochondria Different-Phenotype (%) [3]: 0% | Population Mitotic Cells (%) [3]: 0% and 23% | Population Normal (%) [3]: 100% | Population Pyknosed Nuclei (%) [3]: 2% and 10% | Population Tubulin-Different-Phenotype (%) [3]: 81% and 82% | Population Apoptotic (%) [4]: 92% and 87% | Population Healthy Nuclei (%) [4]: 0% and 4% | Population Mitotic Cells (%) [4]: 7% and 12% | Population Normal (%) [4]: 98% and 97% | Population Pyknosed Nuclei (%) [4]: 93% and 56% | Population Tubulin-Different-Phenotype (%) [4]: 100% and 66% | Total Cell Count [4]: 160 and 71 | Population Apoptotic (%) [5]: 75% | Population Healthy Nuclei (%) [5]: 83% and 84% | Population Mitochondria Different-Phenotype (%) [5]: 0% | Population Mitotic Cells (%) [5]: 25% | Population Normal (%) [5]: 100% | Population Pyknosed Nuclei (%) [5]: 6% and 10% | Population Tubulin-Different-Phenotype (%) [5]: 87% | Population Apoptotic (%) [6]: 91% | Population Healthy Nuclei (%) [6]: 8% and 1% | Population Mitotic Cells (%) [6]: 8% | Population Normal (%) [6]: 98% | Population Pyknosed Nuclei (%) [6]: 39% and 87% | Population Tubulin-Different-Phenotype (%) [6]: 57% and 100% | Total Cell Count [6]: 87 and 164

CN1CCc2cc(Nc3ncc(C(F)(F)F)c(NCc4cc[nH]n4)n3)ccc2C1
Population Hoechst High Intensity Objects (%) [1]: 0% | Population Membrane Permeable-Phenotype (%) [1]: 0% and 4% | Population Mitochondria Different-Phenotype (%) [1]: 0% and 1% | Population Mitotic Cells (%) [1]: 0% and 12% | Population Normal (%) [1]: 100% | Population Healthy Nuclei (%) [2]: 33% and 57% | Population Hoechst High Intensity Objects (%) [2]: 0% | Population Membrane Permeable-Phenotype (%) [2]: 0% and 7% | Population Mitochondria Different-Phenotype (%) [2]: 0% and 5% | Population Normal (%) [2]: 100% | Population Pyknosed Nuclei (%) [2]: 16% and 27% | Population Tubulin-Different-Phenotype (%) [2]: 50% and 41% | Population Hoechst High Intensity Objects (%) [3]: 0% | Population Membrane Permeable-Phenotype (%) [3]: 0% and 6% | Population Mitochondria Different-Phenotype (%) [3]: 0% and 4% | Population Mitotic Cells (%) [3]: 0% and 8% | Population Normal (%) [3]: 100% and 99% | Population Apoptotic (%) [4]: 71% and 80% | Population Healthy Nuclei (%) [4]: 15% and 45% | Population Hoechst High Intensity Objects (%) [4]: 0% and 1% | Population Membrane Permeable-Phenotype (%) [4]: 20% and 15% | Population Mitochondria Different-Phenotype (%) [4]: 20% and 8% | Population Mitotic Cells (%) [4]: 28% and 19% | Population Normal (%) [4]: 100% and 98% | Population Pyknosed Nuclei (%) [4]: 21% and 42% | Population Tubulin-Different-Phenotype (%) [4]: 60% | Population Healthy Nuclei (%) [5]: 0% and 21% | Population Hoechst High Intensity Objects (%) [5]: 0% and 1% | Population Mitochondria Different-Phenotype (%) [5]: 0% and 22% | Population Mitotic Cells (%) [5]: 0% | Population Normal (%) [5]: 100% and 98% | Population Apoptotic (%) [6]: 93% and 88% | Population Healthy Nuclei (%) [6]: 16% and 15% | Population Hoechst High Intensity Objects (%) [6]: 1% and 0% | Population Mitotic Cells (%) [6]: 6% and 11% | Population Normal (%) [6]: 98% and 100% | Population Pyknosed Nuclei (%) [6]: 68% and 23% | Population Tubulin-Different-Phenotype (%) [6]: 80% and 66%

CN[C@@H](C)C(=O)N[C@H](C(=O)N1CCC[C@H]1C(=O)N[C@H](C(=O)NCCCCCCNC(=O)[C@@H](NC(=O)[C@@H]1CCCN1C(=O)[C@@H](NC(=O)[C@H](C)NC)C1CCCCC1)C(c1ccccc1)c1ccccc1)C(c1ccccc1)c1ccccc1)C1CCCCC1 (I: H-[NMeA][Chg]P[Dip] / II: H-[NMeA][Chg]P[Dip]; linker I:C-II:C via Hexamethylenediamine)
Population Apoptotic (%) [1]: 75% and 38% | Population Healthy Nuclei (%) [1]: 41% and 84% | Population Hoechst High Intensity Objects (%) [1]: 0% | Population Membrane Permeable-Phenotype (%) [1]: 0% | Population Mitochondria Different-Phenotype (%) [1]: 0% | Population Mitotic Cells (%) [1]: 25% and 61% | Population Normal (%) [1]: 100% | Population Pyknosed Nuclei (%) [1]: 7% and 12% | Population Tubulin-Different-Phenotype (%) [1]: 36% and 78% | Total Cell Count [1]: 53 and 104 | Population Apoptotic (%) [2]: 90% and 91% | Population Healthy Nuclei (%) [2]: 62% and 56% | Population Hoechst High Intensity Objects (%) [2]: 1% and 0% | Population Membrane Permeable-Phenotype (%) [2]: 10% and 0% | Population Mitochondria Different-Phenotype (%) [2]: 20% and 19% | Population Mitotic Cells (%) [2]: 9% and 8% | Population Normal (%) [2]: 98% and 100% | Population Pyknosed Nuclei (%) [2]: 31% and 21% | Population Tubulin-Different-Phenotype (%) [2]: 57% and 22% | Population Apoptotic (%) [3]: 62% and 52% | Population Healthy Nuclei (%) [3]: 47% and 89% | Population Hoechst High Intensity Objects (%) [3]: 0% | Population Membrane Permeable-Phenotype (%) [3]: 9% and 0% | Population Mitochondria Different-Phenotype (%) [3]: 0% | Population Mitotic Cells (%) [3]: 37% and 47% | Population Normal (%) [3]: 100% | Population Pyknosed Nuclei (%) [3]: 12% and 9% | Total Cell Count [3]: 65 and 175 | Population Apoptotic (%) [4]: 77% and 80% | Population Fragmented Nuclei (%) [4]: 9% | Population Healthy Nuclei (%) [4]: 54% and 58% | Population Hoechst High Intensity Objects (%) [4]: 0% | Population Membrane Permeable-Phenotype (%) [4]: 11% and 8% | Population Mitotic Cells (%) [4]: 22% and 19% | Population Normal (%) [4]: 100% and 99% | Population Pyknosed Nuclei (%) [4]: 35% and 32% | Population Tubulin-Different-Phenotype (%) [4]: 23% and 47% | Population Apoptotic (%) [5]: 78% and 74% | Population Healthy Nuclei (%) [5]: 45% and 79% | Population Hoechst High Intensity Objects (%) [5]: 0% | Population Membrane Permeable-Phenotype (%) [5]: 9% and 2% | Population Mitochondria Different-Phenotype (%) [5]: 4% and 0% | Population Mitotic Cells (%) [5]: 21% and 25% | Population Normal (%) [5]: 100% | Population Pyknosed Nuclei (%) [5]: 20% and 12% | Population Tubulin-Different-Phenotype (%) [5]: 33% and 81% | Population Apoptotic (%) [6]: 94% and 76% | Population Fragmented Nuclei (%) [6]: 7% and 14% | Population Healthy Nuclei (%) [6]: 63% and 52% | Population Hoechst High Intensity Objects (%) [6]: 0% | Population Membrane Permeable-Phenotype (%) [6]: 9% and 10% | Population Mitochondria Different-Phenotype (%) [6]: 7% and 8% | Population Normal (%) [6]: 99% and 100% | Population Pyknosed Nuclei (%) [6]: 28% and 33% | Population Tubulin-Different-Phenotype (%) [6]: 50% and 34%
